Published values pooled from the literature.
Lines come from different studies, so protocols differ. pEC50, pIC50: −log10 of the molar value.
Organism: Leishmania infantum
Read-out: parasite growth

SMILES	method	cells	time	setting	measurement	value
O=C(N[C@@H](Cc1ccccc1)C(=O)c1nc2ccccc2s1)[C@H](Cc1ccccc1)NC(=O)N1CCOCC1				intracellular, amastigote	pIC50	4.90
Cc1ccc(-c2c(-c3ccccn3)nc3n2CCC3)cc1			5 days	intracellular, amastigote	pEC50	6.30
CCCCCCCCCCCCCCCCOP(=O)([O-])OCC[N+](C)(C)C	imaging			intracellular, amastigote	pIC50	5.28
Fc1ccc(Nc2c(-c3cccnn3)nc3ccccn23)cc1				intracellular, amastigote	pIC50	4.46
CCCCCCCCCCCCCCCCC#CC(=O)O			52 h	promastigote	pIC50	4.30
O=C(N[C@@H](CCc1ccccc1)C(=O)c1cc(-c2ccccc2)on1)[C@H](Cc1ccccc1)NC(=O)N1CCOCC1 (single isomer, unassigned)				intracellular, amastigote	pIC50	< 4.19
c1ccc(-c2nc3n(c2-c2ccc4cccnc4c2)CCC3)nc1			5 days	intracellular, amastigote	pEC50	5.40
O=C(N[C@@H](Cc1ccccc1)C(=O)c1nccs1)[C@H](Cc1ccccc1)NC(=O)N1CCOCC1				intracellular, amastigote	pIC50	< 4.19
CCCCCCCCCCCCCCCCOP(=O)([O-])OCC[N+](C)(C)C	imaging	mouse Macrophage	5 days	intracellular, amastigote	pEC50	5.08
